# Legend:
# MT4 = test: Cytotoxic concentration required to inhibit the viability of MT-4 cells; type: functional; details: Homo sapiens
# Summary of the method: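 Mock-infected MT-4 cells (5×10^5 cells/mL) were cultured with serial dilutions of test compound for 5 days. Viable cells were counted by trypan blue staining. CC50 = concentration reducing the number of viable mock-infected MT-4 cells by 50%.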
# [1] = test system: Human immunodeficiency virus 1; test: Selectivity index expressed as the ratio of CC50/EC50 of MT-4 cell lines
# [2] = test system: Human immunodeficiency virus 2; test: Effective concentration required to inhibit HIV-2 induced cytopathicity in MT-4 cells; type: functional, organism-based; details: Human immunodeficiency virus 2, MT4
# [3] = Effective concentration required to inhibit HIV-1 induced cytopathicity in MT-4 cells; type: functional, cell-based; details: Human immunodeficiency virus 1, MT4
# Summary of the method: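 MT-4 cells (5×10^5 cells/mL) were infected with HIV-1 at 100 CCID50 per mL of cell suspension and incubated with serial compound dilutions for 5 days. Viable cells were counted by trypan blue staining. EC50 = concentration reducing virus-induced loss of viable MT-4 cells by 50%.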
# CCRF-CEM = test: Effective concentration required to inhibit HIV- induced giant cell formation in CEM cells; type: functional, cell-based; details: Homo sapiens
# Summary of the method: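 CEM cells (5×10^5 cells/mL) were infected with HIV-1 at 100 CCID50 per mL of cell suspension and mixed with compound dilutions. Syncytia were scored microscopically after 4 days. EC50 = concentration reducing syncytium number by 50%.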
EC50 [2] [µM],EC50 [3] [µM],EC50 (CCRF-CEM) [µM],SMILES,CC50 (MT4) [µM],Selectivity index [1]
> 7,0.158,,CC(C)(C)[Si](C)(C)OC[C@H]1O[C@@H](n2cnc3c(O)ncnc32)[C@H](O[Si](C)(C)C(C)(C)C)[C@]12OS(=O)(=O)C=C2N,14,89
> 150,0.514,0.101,Cn1cnc2c(ncn2[C@@H]2O[C@H](CO[Si](C)(C)C(C)(C)C)[C@@]3(OS(=O)(=O)C=C3N)[C@H]2O[Si](C)(C)C(C)(C)C)c1=O,> 150,>292
> 150,0.604,0.172,CCn1cnc2ncn([C@@H]3O[C@H](CO[Si](C)(C)C(C)(C)C)[C@@]4(OS(=O)(=O)C=C4N)[C@H]3O[Si](C)(C)C(C)(C)C)c2c1=O,> 150,>248
> 7,2.7,2.3,CC(C)(C)[Si](C)(C)OC[C@H]1O[C@@H](n2c(=O)[nH]c(=O)c3[nH]cnc32)[C@H](O[Si](C)(C)C(C)(C)C)[C@]12OS(=O)(=O)C=C2N,14,5.2
> 7,0.358,0.126,CC(C)(C)[Si](C)(C)OC[C@H]1O[C@@H](n2cnc3[nH]c(=O)[nH]c(=O)c32)[C@H](O[Si](C)(C)C(C)(C)C)[C@]12OS(=O)(=O)C=C2N,13,36
> 7,0.173,,CC(C)(C)[Si](C)(C)OC[C@H]1O[C@@H](n2cnc3ncnc(O)c32)[C@H](O[Si](C)(C)C(C)(C)C)[C@]12OS(=O)(=O)C=C2N,15,86
> 100,0.201,0.067,Cn1cnc2ncn([C@@H]3O[C@H](CO[Si](C)(C)C(C)(C)C)[C@@]4(OS(=O)(=O)C=C4N)[C@H]3O[Si](C)(C)C(C)(C)C)c2c1=O,156,776
> 7,0.177,0.074,CC(C)(C)[Si](C)(C)OC[C@H]1O[C@@H](n2cnc3cncnc32)[C@H](O[Si](C)(C)C(C)(C)C)[C@]12OS(=O)(=O)C=C2N,13,73
> 30,0.141,0.469,COc1ncnc2c1ncn2[C@@H]1O[C@H](CO[Si](C)(C)C(C)(C)C)[C@@]2(OS(=O)(=O)C=C2N)[C@H]1O[Si](C)(C)C(C)(C)C,21,149

# Continued, compound first:
SMILES,EC50 [2] [µM],EC50 [3] [µM],EC50 (CCRF-CEM) [µM],CC50 (MT4) [µM],Selectivity index [1]
CC(C)(C)[Si](C)(C)OC[C@H]1O[C@@H](n2cnc3c(N)ncnc32)[C@H](O[Si](C)(C)C(C)(C)C)[C@]12OS(=O)(=O)C=C2N,> 14,0.278,,13,47
COc1ccc(C(Nc2ncnc3c2ncn3[C@@H]2O[C@H](CO[Si](C)(C)C(C)(C)C)[C@]3(OS(=O)(=O)C=C3N)[C@H]2O[Si](C)(C)C(C)(C)C)(c2ccccc2)c2ccccc2)cc1,> 100,> 100,,191,<1.9
CC(C)(C)[Si](C)(C)OC[C@H]1O[C@@H](n2cnc3c(N)ncnc32)[C@H](O[Si](C)(C)C(C)(C)C)[C@@]12OS(=O)(=O)C=C2N,> 2.7,> 2.7,,7.3,<2.7
COc1ccc(C(Nc2ncnc3c2ncn3[C@@H]2O[C@H](CO[Si](C)(C)C(C)(C)C)[C@@]3(OS(=O)(=O)C=C3N)[C@H]2O[Si](C)(C)C(C)(C)C)(c2ccccc2)c2ccccc2)cc1,> 100,> 100,,192,<1.9
CC(C)(C)[Si](C)(C)OC[C@H]1O[C@@H](n2cnc3ncn([C@@H]4O[C@H](CO[Si](C)(C)C(C)(C)C)[C@@]5(OS(=O)(=O)C=C5N)[C@H]4O[Si](C)(C)C(C)(C)C)c3c2=O)[C@H](O[Si](C)(C)C(C)(C)C)[C@]12OS(=O)(=O)C=C2N,> 150,> 150,,> 150,<1
CC(C)(C)[Si](C)(C)OC[C@H]1O[C@@H](n2cnc3ccccc32)[C@H](O[Si](C)(C)C(C)(C)C)[C@]12OS(=O)(=O)C=C2N,> 7,3.1,,15,4.8
CN(C)c1ncnc2c1ncn2[C@@H]1O[C@H](CO[Si](C)(C)C(C)(C)C)[C@@]2(OS(=O)(=O)C=C2N)[C@H]1O[Si](C)(C)C(C)(C)C,> 30,0.389,0.646,15,39
CNc1ncnc2c1ncn2[C@@H]1O[C@H](CO[Si](C)(C)C(C)(C)C)[C@@]2(OS(=O)(=O)C=C2N)[C@H]1O[Si](C)(C)C(C)(C)C,> 7,0.146,0.161,14,96

# — ChEMBL document CHEMBL1126866, “TSAO analogues. 3. Synthesis and anti-HIV-1 activity of 2',5'-bis-O-(tert-butyldimethylsilyl)-beta-D-ribofuranosyl 3'-spiro-5''-(4''-amino-1'',2''-oxathiole 2'',2''-dioxide) purine and purine-modified nucleosides” (J Med Chem, 1993)
